From ChEMBL document CHEMBL1828510, “Synthesis of 3-heteroarylthioquinoline derivatives and their in vitro antituberculosis and cytotoxicity studies” (Eur J Med Chem, 2011)

System: NIH3T3
Assay: Cytotoxicity against mouse NIH/3T3 cells after 48 hrs by MTT assay
Type: cell-based
Settings: NIH3T3, 48 h
Method in brief: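 NIH 3T3 mouse embryonic fibroblasts kept in DMEM + 10% FBS at 37 °C, 5% CO2. Seeded at 10,000 cells/well in medium with 5% FBS and left 24 h to attach. Compounds dissolved in DMSO, diluted in serum-free medium, serial concentrations, 48 h exposure, triplicates. MTT (5 mg/mL stock) added for 4 h, formazan taken up in DMSO, A570 read. Viability calculated as % of untreated control; IC50 taken from the dose curve.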

Cc1nnc(Sc2c(-c3ccc(Cl)cc3)nc3ccccc3c2-c2ccccc2)s1
IC50: 1.26 mM

Cc1nnc(Sc2c(-c3ccc(Br)cc3)nc3ccccc3c2-c2ccccc2)s1
IC50: 2.05 mM
